Assay results published in ChEMBL document CHEMBL1165965, “Synthesis and structure-activity relationships of 1,2,3,4-tetrahydropyrido[2,3-b]pyrazines as potent and selective inhibitors of the anaplastic lymphoma kinase” (Bioorg Med Chem, 2010).

Tests used:
[1] = molecular target: Rho-associated protein kinase 2 (Homo sapiens) (UniProt O75116); experiment: Inhibition of ROCK2 at 1 uM
[2] = molecular target: Epidermal growth factor receptor (Homo sapiens) (UniProt P04626+P00533+Q15303+P21860); experiment: Inhibition of EGFR L747-S752del, P753S mutant at 1 uM; format: protein assay
Procedure, shortened: (§1)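 Single-concentration screen using Ambit Bioscience KINOMEscan technology across a panel of 250–400 kinases. Per-kinase inhibition from this screen was summarized as S(90), the fraction of kinases inhibited by more than 90%.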

[3] = molecular target: T1, Myotonin-protein kinase (Homo sapiens) (UniProt Q09013); experiment: Inhibition of DMPK at 1 uM; procedure, shortened: as §1
T1 sequence (whole entry): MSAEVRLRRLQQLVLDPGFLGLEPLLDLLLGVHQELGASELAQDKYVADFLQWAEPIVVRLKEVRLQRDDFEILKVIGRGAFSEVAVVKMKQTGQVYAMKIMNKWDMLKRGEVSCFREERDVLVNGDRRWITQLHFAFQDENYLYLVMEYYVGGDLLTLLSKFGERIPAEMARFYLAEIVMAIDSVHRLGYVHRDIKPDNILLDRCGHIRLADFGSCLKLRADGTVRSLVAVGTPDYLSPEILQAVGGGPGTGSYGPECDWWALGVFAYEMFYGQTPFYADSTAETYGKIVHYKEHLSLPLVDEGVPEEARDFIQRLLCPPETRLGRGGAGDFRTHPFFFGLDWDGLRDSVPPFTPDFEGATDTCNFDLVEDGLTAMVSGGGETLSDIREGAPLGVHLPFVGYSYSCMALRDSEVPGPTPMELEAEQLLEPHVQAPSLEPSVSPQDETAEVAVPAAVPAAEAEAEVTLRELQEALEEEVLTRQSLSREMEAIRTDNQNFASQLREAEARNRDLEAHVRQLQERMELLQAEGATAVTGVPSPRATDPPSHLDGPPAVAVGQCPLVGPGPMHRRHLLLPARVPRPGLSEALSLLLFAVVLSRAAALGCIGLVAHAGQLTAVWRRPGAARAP

[4] = molecular target: Mitogen-activated protein kinase kinase kinase 20 (Homo sapiens) (UniProt Q9NYL2); experiment: Inhibition of ZAK at 1 uM
[5] = molecular target: Serine/threonine-protein kinase/endoribonuclease IRE1 (Homo sapiens) (UniProt O75460); experiment: Inhibition of ERN1 at 1 uM
[6] = molecular target: Myosin light chain kinase, smooth muscle (Homo sapiens) (UniProt Q15746); experiment: Inhibition of MYLK at 1 uM
[7] = molecular target: Activin receptor type-2B (Homo sapiens) (UniProt Q13705); experiment: Inhibition of ACVR2B at 1 uM
Procedure, shortened: (§2)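 Ambit KINOMEscan screen at a single concentration across a 250–400 kinase panel, recorded as percent inhibition. Selectivity was expressed as S(90), the fraction of kinases inhibited >90%.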

[8] = molecular target: Tyrosine-protein kinase Fer (Homo sapiens) (UniProt P16591); experiment: Inhibition of FER at 1 uM; procedure, shortened: as §1
[9] = molecular target: RAC-gamma serine/threonine-protein kinase (Homo sapiens) (UniProt Q9Y243); experiment: Inhibition of AKT3 at 1 uM; procedure, shortened: as §2
[10] = molecular target: T2, Serine/threonine-protein kinase TNNI3K (Homo sapiens) (UniProt Q59H18); experiment: Inhibition of TNNI3K at 1 uM
T2 sequence (whole entry): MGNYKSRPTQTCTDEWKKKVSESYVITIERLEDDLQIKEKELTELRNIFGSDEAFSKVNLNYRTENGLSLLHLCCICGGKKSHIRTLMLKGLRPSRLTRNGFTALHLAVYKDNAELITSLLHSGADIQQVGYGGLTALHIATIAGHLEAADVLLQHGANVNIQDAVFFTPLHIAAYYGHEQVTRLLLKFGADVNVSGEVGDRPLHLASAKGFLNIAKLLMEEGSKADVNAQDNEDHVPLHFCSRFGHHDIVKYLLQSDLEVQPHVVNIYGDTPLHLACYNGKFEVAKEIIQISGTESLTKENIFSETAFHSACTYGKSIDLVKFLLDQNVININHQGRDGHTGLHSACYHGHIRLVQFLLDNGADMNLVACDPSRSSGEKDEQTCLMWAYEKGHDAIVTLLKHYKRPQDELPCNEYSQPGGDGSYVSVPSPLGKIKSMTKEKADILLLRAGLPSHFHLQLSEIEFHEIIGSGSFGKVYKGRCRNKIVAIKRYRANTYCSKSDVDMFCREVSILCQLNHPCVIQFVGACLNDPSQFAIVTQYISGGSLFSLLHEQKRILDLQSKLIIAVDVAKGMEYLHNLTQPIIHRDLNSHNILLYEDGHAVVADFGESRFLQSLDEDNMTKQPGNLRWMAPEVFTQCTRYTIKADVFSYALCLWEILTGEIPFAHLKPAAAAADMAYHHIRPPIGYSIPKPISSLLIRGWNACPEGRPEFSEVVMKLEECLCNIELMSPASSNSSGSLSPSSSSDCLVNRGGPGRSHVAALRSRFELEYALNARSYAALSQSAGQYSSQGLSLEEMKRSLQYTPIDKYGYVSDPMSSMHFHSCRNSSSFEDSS

[11] = molecular target: Tyrosine-protein kinase ABL2 (Homo sapiens) (UniProt P42684); experiment: Inhibition of ABL2 at 1 uM; procedure, shortened: as §2
[12] = molecular target: Mitogen-activated protein kinase 9 (Homo sapiens) (UniProt P45984); experiment: Inhibition of JNK2 at 1 uM
Procedure, shortened: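 Single-concentration screen on the Ambit KINOMEscan platform, run against a panel of 250–400 kinases. Per-kinase inhibition was also summarized as S(90), the fraction of kinases inhibited by more than 90%.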

Measured: inhibition

Chain of RAC-gamma serine/threonine-protein kinase (Homo sapiens) (Q9Y243 whole entry): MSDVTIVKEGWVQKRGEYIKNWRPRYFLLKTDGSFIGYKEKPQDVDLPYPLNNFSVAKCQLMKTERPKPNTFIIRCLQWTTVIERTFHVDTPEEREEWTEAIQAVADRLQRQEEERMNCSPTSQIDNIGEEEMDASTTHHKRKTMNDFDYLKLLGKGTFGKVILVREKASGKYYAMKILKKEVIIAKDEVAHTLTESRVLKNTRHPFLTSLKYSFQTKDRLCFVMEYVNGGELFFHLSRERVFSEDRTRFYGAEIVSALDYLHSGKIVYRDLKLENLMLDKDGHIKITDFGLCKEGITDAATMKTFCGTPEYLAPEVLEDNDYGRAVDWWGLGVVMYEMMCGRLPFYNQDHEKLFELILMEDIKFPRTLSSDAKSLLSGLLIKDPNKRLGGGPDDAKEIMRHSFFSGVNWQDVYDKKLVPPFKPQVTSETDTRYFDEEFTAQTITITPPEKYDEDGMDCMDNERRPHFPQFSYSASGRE
Chain of Tyrosine-protein kinase ABL2 (Homo sapiens) (P42684 whole entry): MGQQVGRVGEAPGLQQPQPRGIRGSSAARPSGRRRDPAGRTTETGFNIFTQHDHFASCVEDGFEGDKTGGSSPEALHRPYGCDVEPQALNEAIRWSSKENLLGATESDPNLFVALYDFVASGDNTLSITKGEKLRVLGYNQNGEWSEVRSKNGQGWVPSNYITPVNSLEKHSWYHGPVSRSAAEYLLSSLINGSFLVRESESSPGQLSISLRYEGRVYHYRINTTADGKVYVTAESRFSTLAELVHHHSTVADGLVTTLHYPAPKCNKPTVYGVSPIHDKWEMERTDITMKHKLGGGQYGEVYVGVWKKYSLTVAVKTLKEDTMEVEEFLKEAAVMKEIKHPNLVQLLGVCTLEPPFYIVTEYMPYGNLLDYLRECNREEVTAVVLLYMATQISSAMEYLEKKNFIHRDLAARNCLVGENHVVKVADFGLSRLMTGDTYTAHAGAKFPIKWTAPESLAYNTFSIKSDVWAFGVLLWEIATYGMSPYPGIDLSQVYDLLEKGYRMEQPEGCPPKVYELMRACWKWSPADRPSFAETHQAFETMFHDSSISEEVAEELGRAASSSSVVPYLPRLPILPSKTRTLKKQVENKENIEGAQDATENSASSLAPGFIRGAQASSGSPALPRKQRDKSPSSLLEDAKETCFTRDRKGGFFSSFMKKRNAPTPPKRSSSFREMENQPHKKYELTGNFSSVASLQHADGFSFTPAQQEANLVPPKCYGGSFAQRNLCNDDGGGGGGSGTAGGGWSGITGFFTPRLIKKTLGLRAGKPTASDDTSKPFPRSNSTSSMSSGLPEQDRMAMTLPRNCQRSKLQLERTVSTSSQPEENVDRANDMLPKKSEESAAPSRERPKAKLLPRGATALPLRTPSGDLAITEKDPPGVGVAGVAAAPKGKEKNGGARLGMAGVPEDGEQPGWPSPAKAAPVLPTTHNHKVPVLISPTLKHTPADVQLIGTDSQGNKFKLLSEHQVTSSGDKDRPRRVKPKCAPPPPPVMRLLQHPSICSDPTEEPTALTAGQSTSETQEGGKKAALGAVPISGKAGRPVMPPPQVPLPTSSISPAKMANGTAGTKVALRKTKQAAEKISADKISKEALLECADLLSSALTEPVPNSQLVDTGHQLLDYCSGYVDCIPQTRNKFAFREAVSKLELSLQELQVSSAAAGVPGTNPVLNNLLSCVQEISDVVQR
Chain of Mitogen-activated protein kinase kinase kinase 20 (Homo sapiens) (Q9NYL2 2-800 limits assumed): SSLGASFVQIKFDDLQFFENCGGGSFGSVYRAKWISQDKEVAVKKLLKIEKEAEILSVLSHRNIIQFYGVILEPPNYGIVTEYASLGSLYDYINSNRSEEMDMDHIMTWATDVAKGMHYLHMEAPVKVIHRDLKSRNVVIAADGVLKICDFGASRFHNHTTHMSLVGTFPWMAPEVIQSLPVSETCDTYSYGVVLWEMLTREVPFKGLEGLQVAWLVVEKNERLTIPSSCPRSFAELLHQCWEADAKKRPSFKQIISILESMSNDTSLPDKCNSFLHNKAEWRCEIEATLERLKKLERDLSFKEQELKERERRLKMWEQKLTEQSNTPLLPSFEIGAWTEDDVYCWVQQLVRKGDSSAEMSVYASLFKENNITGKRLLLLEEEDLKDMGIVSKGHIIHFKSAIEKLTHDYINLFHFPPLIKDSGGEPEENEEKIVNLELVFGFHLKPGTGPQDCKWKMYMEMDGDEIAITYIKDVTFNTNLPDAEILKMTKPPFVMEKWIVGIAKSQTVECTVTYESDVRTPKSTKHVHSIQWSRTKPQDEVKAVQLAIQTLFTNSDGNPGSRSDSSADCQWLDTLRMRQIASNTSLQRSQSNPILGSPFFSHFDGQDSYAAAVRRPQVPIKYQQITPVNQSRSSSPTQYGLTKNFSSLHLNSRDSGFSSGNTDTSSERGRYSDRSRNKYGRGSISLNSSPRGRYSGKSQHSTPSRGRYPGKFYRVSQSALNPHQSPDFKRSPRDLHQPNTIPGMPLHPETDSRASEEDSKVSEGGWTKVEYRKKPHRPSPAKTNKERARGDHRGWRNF
Chain of Serine/threonine-protein kinase/endoribonuclease IRE1 (Homo sapiens) (O75460 19-977 limits assumed): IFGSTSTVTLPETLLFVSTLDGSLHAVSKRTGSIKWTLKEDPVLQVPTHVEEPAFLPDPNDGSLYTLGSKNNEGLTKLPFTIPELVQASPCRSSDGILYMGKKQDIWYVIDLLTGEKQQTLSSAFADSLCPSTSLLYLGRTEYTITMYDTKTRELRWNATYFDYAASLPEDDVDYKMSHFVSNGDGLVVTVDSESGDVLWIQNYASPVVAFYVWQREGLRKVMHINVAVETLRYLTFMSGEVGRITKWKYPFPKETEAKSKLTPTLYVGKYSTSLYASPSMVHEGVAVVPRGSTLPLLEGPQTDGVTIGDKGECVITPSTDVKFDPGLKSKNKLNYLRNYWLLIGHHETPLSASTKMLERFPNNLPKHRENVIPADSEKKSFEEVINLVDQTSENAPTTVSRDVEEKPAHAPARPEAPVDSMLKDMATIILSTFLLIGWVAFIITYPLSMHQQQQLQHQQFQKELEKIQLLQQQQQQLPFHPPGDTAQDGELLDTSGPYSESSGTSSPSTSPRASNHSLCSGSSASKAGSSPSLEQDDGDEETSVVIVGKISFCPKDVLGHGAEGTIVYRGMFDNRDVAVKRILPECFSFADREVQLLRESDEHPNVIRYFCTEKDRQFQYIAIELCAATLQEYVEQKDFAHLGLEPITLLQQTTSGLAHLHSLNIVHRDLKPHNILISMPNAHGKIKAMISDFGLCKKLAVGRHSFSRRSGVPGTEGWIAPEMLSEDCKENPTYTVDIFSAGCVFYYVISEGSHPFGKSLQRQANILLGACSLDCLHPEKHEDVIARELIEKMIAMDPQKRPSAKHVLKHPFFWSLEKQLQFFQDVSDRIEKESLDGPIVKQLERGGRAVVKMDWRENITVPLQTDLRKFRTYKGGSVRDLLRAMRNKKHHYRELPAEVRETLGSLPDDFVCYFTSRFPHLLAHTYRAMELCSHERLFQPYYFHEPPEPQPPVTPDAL
Chain of Mitogen-activated protein kinase 9 (Homo sapiens) (P45984 whole entry, looked up): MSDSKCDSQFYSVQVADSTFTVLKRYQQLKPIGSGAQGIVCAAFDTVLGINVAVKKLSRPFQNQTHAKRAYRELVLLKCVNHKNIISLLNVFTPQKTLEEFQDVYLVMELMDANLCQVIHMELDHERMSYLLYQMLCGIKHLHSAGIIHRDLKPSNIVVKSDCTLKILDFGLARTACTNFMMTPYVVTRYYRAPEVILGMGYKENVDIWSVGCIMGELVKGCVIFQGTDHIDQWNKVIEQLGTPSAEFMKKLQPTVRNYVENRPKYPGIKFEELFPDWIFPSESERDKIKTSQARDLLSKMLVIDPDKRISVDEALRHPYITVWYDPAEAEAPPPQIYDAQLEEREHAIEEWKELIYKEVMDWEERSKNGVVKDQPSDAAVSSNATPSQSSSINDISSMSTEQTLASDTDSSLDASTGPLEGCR
Chain of Activin receptor type-2B (Homo sapiens) (Q13705 whole entry): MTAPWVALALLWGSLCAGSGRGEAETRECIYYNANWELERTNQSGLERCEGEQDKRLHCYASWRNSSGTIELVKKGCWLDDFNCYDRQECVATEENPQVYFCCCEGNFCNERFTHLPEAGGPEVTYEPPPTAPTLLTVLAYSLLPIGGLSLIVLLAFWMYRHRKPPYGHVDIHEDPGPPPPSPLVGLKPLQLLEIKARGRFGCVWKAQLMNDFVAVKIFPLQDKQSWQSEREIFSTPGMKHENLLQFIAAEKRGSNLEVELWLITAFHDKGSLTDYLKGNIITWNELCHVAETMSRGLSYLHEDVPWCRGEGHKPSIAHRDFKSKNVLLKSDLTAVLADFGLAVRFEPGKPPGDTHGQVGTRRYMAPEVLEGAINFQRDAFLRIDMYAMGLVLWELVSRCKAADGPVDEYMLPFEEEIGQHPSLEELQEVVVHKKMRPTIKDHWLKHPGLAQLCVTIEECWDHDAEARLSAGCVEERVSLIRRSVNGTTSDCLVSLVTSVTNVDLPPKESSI

CN1CCN(c2ccc(-c3cnc4c(c3)N(Cc3cc(Cl)ccc3Cl)CCN4)cn2)CC1
< 50%: all assays above

CN1CCN(c2ccc(-c3cnc4c(c3)N(Cc3cc(Cl)ccc3C(F)(F)F)CCN4)cn2)CC1
< 50%: all assays above

CN1CCN(c2ccc(-c3cnc4c(c3)N(Cc3c(F)ccc(F)c3Cl)CCN4)cn2)CC1
83%: [11]
< 50%: all other assays above

O=C(c1ccc(-c2cnc3c(c2)N(Cc2cc(Cl)ccc2C(F)(F)F)CCN3)cc1)N1CCC(N2CCCC2)CC1
75.9%: [11]
not listed: [1] | [4] | [5] | [6]
< 50%: all other assays above

COC1CCN(C(=O)c2ccc(-c3cnc4c(c3)N(Cc3cc(Cl)ccc3C(F)(F)F)CCN4)cc2)CC1
not listed: [1] | [4] | [5] | [6]
< 50%: all other assays above

FC(F)(F)c1ccc(Cl)cc1CN1CCNc2ncc(-c3ccnc(N4CCNCC4)c3)cc21
76%: [1]
97%: [8]
< 50%: all other assays above

CN1CCN(c2ccc(-c3cnc4c(c3)N(Cc3cc(F)ccc3F)CCN4)cn2)CC1
< 50%: all assays above

O=C(c1ccc(-c2cnc3c(c2)N(Cc2cc(Cl)ccc2C(F)(F)F)CCN3)cc1)N1CCCCC1
not listed: [1] | [4] | [5] | [6]
< 50%: all other assays above

CC(=O)N1CCN(c2cc(-c3cnc4c(c3)N(Cc3cc(Cl)ccc3C(F)(F)F)CCN4)ccn2)CC1
< 50%: all assays above

O=C(O)c1ccc(-c2cnc3c(c2)N(Cc2cc(Cl)ccc2C(F)(F)F)CCN3)cc1
not listed: [1] | [4] | [5] | [6]
< 50%: all other assays above
